Calls of active or inactive are those of the source. The calls are words filed in the database; no cut-off is given here.
How the values were obtained:
DU-145 = assay: Cytotoxicity against human DU145 cells assessed as growth inhibition after 3 days by sulforhodamine B assay; assay type: functional
KB = assay: Cytotoxicity against human KB cells assessed as growth inhibition after 3 days by sulforhodamine B assay; assay type: functional
Neutrophil [1] = assay: Inhibition of fMLP/CB-activated human neutrophil degranulation assessed as inhibition of elastase release using MeO-Suc-Ala-Ala-Pro-Val-p-nitroanilide as a substrate after 5 mins; assay type: functional, cell-based
In short: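 Neutrophils from dextran sedimentation, Ficoll Hypaque centrifugation and hypotonic erythrocyte lysis (>98% viable by trypan blue), held in Ca2+-free HBSS pH 7.4 at 4 °C; 5×10^5/mL cells with 100 μM substrate equilibrated 37 °C 2 min, compound 5 min, then 100 nM FMLP plus 0.5 μg/mL CB; A405 monitored continuously; expressed as % of initial rate in drug-free activated control; mean ± S.E.M., n = 3–4; top concentration 30 μM.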

HCT-8 = assay: Cytotoxicity against human HCT8 cells assessed as growth inhibition after 3 days by sulforhodamine B assay; assay type: functional, cell-based
Neutrophil [2] = assay: Inhibition of superoxide anion generation in human neutrophils in response to fMLP/CB
A549 = assay: Cytotoxicity against human A549 cells assessed as growth inhibition after 3 days by sulforhodamine B assay; assay type: functional, cell-based
Neutrophil [3] = assay: Inhibition of fMLP/CB-stimulated superoxide anion generation in human neutrophils; assay type: functional, cell-based
In short: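 Isolated human neutrophils (dextran sedimentation, Ficoll Hypaque, hypotonic lysis; >98% viable) with 0.5 mg/mL ferricytochrome c and 1 mM Ca2+, 37 °C 2 min, compound 5 min; CB 1 μg/mL 3 min, then 100 nM FMLP 10 min; SOD-inhibitable cytochrome c reduction followed continuously at 550 nm with stirring; mean ± S.E.M., n = 3–4; top concentration 30 μM.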

[4] = Inhibition of yeast alpha-glucosidase assessed as p-nitrophenol release after 20 mins by microplate spectrophotometer; design: species or system Saccharomyces cerevisiae

## COC(=O)[C@H]1O[C@@H](O[C@H]2CC[C@]3(C)[C@H]4CC=C5[C@@H]6CC(C)(C)CC[C@]6(C(=O)O[C@@H]6O[C@H](CO)[C@@H](O)[C@H](O)[C@H]6O)CC[C@@]5(C)[C@]4(C)CC[C@H]3C2(C)C)[C@H](O)[C@@H](O)[C@@H]1O
DU-145
  growth inhibition (GI): inactive
KB
  growth inhibition (GI): inactive
Neutrophil [1]
  IC50: 1.97 µM
HCT-8
  growth inhibition (GI): inactive
Neutrophil [2]
  IC50: 13.6 µM
A549
  growth inhibition (GI): inactive

## CC1(C)CC[C@]2(C(=O)O[C@@H]3O[C@H](CO)[C@@H](O)[C@H](O)[C@H]3O)CC[C@]3(C)C(=CC[C@@H]4[C@@]5(C)CC[C@H](O[C@@H]6O[C@H](C(=O)O[C@@H]7O[C@H](CO)[C@@H](O)[C@H](O)[C@H]7O)[C@@H](O[C@@H]7O[C@@H](CO)[C@H](O)[C@H]7O)[C@H](O)[C@H]6O)C(C)(C)[C@@H]5CC[C@]43C)[C@@H]2C1
DU-145
  growth inhibition (GI): inactive
KB
  growth inhibition (GI): inactive
Neutrophil [3]
  IC50: 1.56 µM
Neutrophil [1]
  IC50: 1.87 µM
HCT-8
  growth inhibition (GI): inactive
A549
  growth inhibition (GI): inactive

## CCCCOC(=O)[C@H]1O[C@@H](O[C@H]2CC[C@]3(C)[C@H]4CC=C5[C@@H]6CC(C)(C)CC[C@]6(C(=O)O[C@@H]6O[C@H](CO)[C@@H](O)[C@H](O)[C@H]6O)CC[C@@]5(C)[C@]4(C)CC[C@H]3C2(C)C)[C@H](O)[C@@H](O)[C@@H]1O
DU-145
  growth inhibition (GI): inactive
KB
  growth inhibition (GI): inactive
Neutrophil [3]
  IC50: 3.73 µM
Neutrophil [1]
  IC50: 7.28 µM
HCT-8
  growth inhibition (GI): inactive
A549
  growth inhibition (GI): inactive

## C[C@H]1O[C@H](O[C@H]2[C@H](O)[C@@H](O)[C@@H](O[C@H]3[C@H](O)[C@@H](O)C(O)O[C@@H]3CO)O[C@@H]2CO)[C@H](O)[C@@H](O)[C@@H]1N[C@H]1C=C(CO)[C@@H](O)[C@H](O)[C@H]1O (some centres undefined) [ACARBOSE]
[4]
  IC50: 678 µM

## CC1(C)CC[C@]2(C(=O)O[C@@H]3O[C@H](CO)[C@@H](O)[C@H](O)[C@H]3O)CC[C@]3(C)C(=CC[C@@H]4[C@@]5(C)CC[C@H](O[C@@H]6O[C@H](C(=O)O)[C@@H](O)[C@H](O)[C@H]6O)C(C)(C)[C@@H]5CC[C@]43C)[C@@H]2C1 [CHIKUSETSUSAPONIN IVA]
DU-145
  growth inhibition (GI): inactive
KB
  growth inhibition (GI): inactive
Neutrophil [3]
  IC50: 2.88 µM
Neutrophil [1]
  IC50: 4.76 µM
HCT-8
  growth inhibition (GI): inactive
A549
  growth inhibition (GI): inactive

## CC1(C)CC[C@]2(C(=O)O)CC[C@]3(C)C(=CC[C@@H]4[C@@]5(C)CC[C@H](O)C(C)(C)[C@@H]5CC[C@]43C)[C@@H]2C1 [OLEANOLIC_ACID]
DU-145
  growth inhibition (GI): inactive
KB
  growth inhibition (GI): inactive
Neutrophil [3]
  IC50: 1.37 µM
Neutrophil [1]
  IC50: 0.75 µM
HCT-8
  growth inhibition (GI): inactive
A549
  growth inhibition (GI): inactive

## COC(=O)[C@H]1O[C@@H](O[C@H]2CC[C@]3(C)[C@H]4CC=C5[C@@H]6CC(C)(C)CC[C@]6(C(=O)O[C@@H]6O[C@H](CO)[C@@H](O)[C@H](O)[C@H]6O)CC[C@@]5(C)[C@]4(C)CC[C@H]3C2(C)C)[C@H](O[C@H]2OC[C@@H](O)[C@H](O)[C@H]2O)[C@@H](O)[C@@H]1O [PSEUDOGINSENOSIDE RT1 METHYL ESTER]
DU-145
  growth inhibition (GI): inactive
KB
  growth inhibition (GI): inactive
Neutrophil [3]
  IC50: 5.26 µM
Neutrophil [1]
  IC50: 7.75 µM
HCT-8
  growth inhibition (GI): inactive
A549
  growth inhibition (GI): inactive

## CC1(C)CC[C@]2(C(=O)O[C@@H]3O[C@H](CO)[C@@H](O)[C@H](O)[C@H]3O)CC[C@]3(C)C(=CC[C@@H]4[C@@]5(C)CC[C@H](O[C@@H]6O[C@H](C(=O)O)[C@@H](O)[C@H](O)[C@H]6O[C@H]6OC[C@@H](O)[C@H](O)[C@H]6O)C(C)(C)[C@@H]5CC[C@]43C)[C@@H]2C1 [PSEUDOGINSENOSIDE RT1]
DU-145
  growth inhibition (GI): inactive
KB
  growth inhibition (GI): inactive
Neutrophil [3]
  IC50: 19.4 µM
Neutrophil [1]
  IC50: 44.5 µM
HCT-8
  growth inhibition (GI): inactive
A549
  growth inhibition (GI): inactive

## CCCCOC(=O)[C@H]1O[C@@H](O[C@H]2CC[C@]3(C)[C@H]4CC=C5[C@@H]6CC(C)(C)CC[C@]6(C(=O)O[C@@H]6O[C@H](CO)[C@@H](O)[C@H](O)[C@H]6O)CC[C@@]5(C)[C@]4(C)CC[C@H]3C2(C)C)[C@H](O)[C@@H](O)[C@@H]1O[C@@H]1O[C@@H](CO)[C@H](O)[C@H]1O [TAIBAIENOSIDE I]
DU-145
  growth inhibition (GI): inactive
KB
  growth inhibition (GI): inactive
Neutrophil [3]
  IC50: 2.24 µM
Neutrophil [1]
  IC50: 1.36 µM
HCT-8
  growth inhibition (GI): inactive
A549
  growth inhibition (GI): inactive
